From article PMC9486889 (Japanese Journal of Clinical Oncology, 2022)

Experiments:
[1] = tested on: relapsed or refractory non-Hodgkin's lymphoma; experiment: Anti-tumor activity; assay type: in vivo, Japanese patients
[2] = tested on: HDAC3; settings: cited from earlier work
[3] = pre-clinical study, no reference given; cited from earlier work
[4] = Plasma and urine pharmacokinetics, Cycle 1; assay type: in vivo, Japanese patients
Procedure, shortened: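 Oral 30 or 40 mg BIW. In Cycle 1, plasma was sampled on Days 1 and 25 from pre-dose to 72 h post-dose. Urine was collected in three 24-h intervals after the Day 1 and Day 25 doses. Parent drug and metabolites were measured by LC/MS–MS. The PK population received ≥1 Cycle 1 dose and had ≥1 measured post-dose concentration.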

[5] = 40 mg BIW cohort, seven patients
[6] = NHL other than ATL, 30 mg BIW, 5 patients
[7] = NHL other than ATL, 40 mg BIW, 3 patients

Nc1cc(F)ccc1NC(=O)c1ccc(CNC(=O)/C=C/c2cccnc2)cc1 [HBI-8000, tucidinostat]
Stable disease after the first cycle ([1]; 30 mg BIW cohort): three of six | Disease control (CR + CRu + PR + SD) ([1]; 30 mg BIW cohort, six patients): 66.7% | ORR ([1]; 30 mg BIW cohort, six patients): 16.7% | Objective response ([1]; 40 mg BIW cohort): five of seven | Partial responders with adult T-cell leukemia-lymphoma ([1]; 40 mg BIW cohort): three | Disease control (CR + CRu + PR + SD) [1, 5]: 100% | ORR [1, 5]: 71.4% | Best overall response: PR ([1]; ATL, 30 mg BIW, 1 patient): 0 (0) n (%) | Best overall response: SD ([1]; ATL, 30 mg BIW, 1 patient): 1 (100) n (%) | Disease control (CR, PR or SD) ([1]; ATL, 30 mg BIW, 1 patient): 1 (100) n (%) | Objective response (CR or PR) ([1]; ATL, 30 mg BIW, 1 patient): 0 (0.0) n (%) | Best overall response: PR ([1]; ATL, 40 mg BIW, 4 patients): 3 (75.0) n (%) | Best overall response: SD ([1]; ATL, 40 mg BIW, 4 patients): 1 (25.0) n (%) | Disease control (CR, PR or SD) ([1]; ATL, 40 mg BIW, 4 patients): 4 (100) n (%) | Objective response (CR or PR) ([1]; ATL, 40 mg BIW, 4 patients): 3 (75.0) n (%) | Objective response ([1]; NHL other than ATL, 30 mg BIW cohort): 20% | Best overall response: CR [1, 6]: 0 (0) n (%) | Best overall response: CRu [1, 6]: 1 (20.0) n (%) | Best overall response: PD [1, 6]: 2 (40.0) n (%) | Best overall response: SD [1, 6]: 2 (40.0) n (%) | Disease control (CR, CRu, PR or SD) [1, 6]: 3 (60.0) n (%) | Objective response (CR, CRu or PR) [1, 6]: 1 (20.0) n (%) | Objective response ([1]; NHL other than ATL, 40 mg BIW cohort): 66.7% | Best overall response: CR [1, 7]: 1 (33.3) n (%) | Best overall response: CRu [1, 7]: 1 (33.3) n (%) | Best overall response: PD [1, 7]: 0 (0) n (%) | Best overall response: SD [1, 7]: 1 (33.3) n (%) | Disease control (CR, CRu, PR or SD) [1, 7]: 3 (100) n (%) | Objective response (CR, CRu or PR) [1, 7]: 2 (66.7) n (%) | Responses in patients with ATL ([1]; both cohorts): three out of five | Inhibition of HDAC activity [2]: selectively inhibits | Effect on cardiovascular system including changes in QTc prolongation [3]: did not induce any effect | Administered dose excreted unchanged in urine over the dosing interval, average ([4]; 30 mg cohort): 25.3% | Administered dose excreted unchanged in urine over the dosing interval, average ([4]; 40 mg cohort): 21.9% | half-life ([4]; human, plasma, oral, 40 mg, Mean t1/2, 30 and 40 mg, Days 1 and 25): 17.1 to 21.6 h | AUC(0-inf) ([4]; human, plasma, po, 30 mg): 4000 ng·h/mL | AUC(0-inf) ([4]; human, plasma, po, 40 mg): 7160 ng·h/mL | Tmax ([4]; human, plasma, po, 40 mg, Median tmax, single and repeat oral administration, 30 and 40 mg): 2.42 to 5 h
